Measured values as given in publication PMC5028261 (Neurochemistry international, 2016).
Read-outs that look alike come from different tables or passages of the source.

Legend:
[1] = test system: CNS neurons in mixed retinal culture; conditions: ref Geiger et al., 2002; cited from earlier work
[2] = Superoxide detection by EPR with spin trap DEPMPO; type: biochemical; conditions: for reducing activity by EPR spectroscopy: converts superoxide adduct of the spin trap to hydroxyl adduct; for effect on EPR spectra of superoxide adduct of DEPMPO: xanthine/xanthine oxidase
Summary of the method: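 Superoxide is generated from hypoxanthine (200 μM) and xanthine oxidase (0.0025 U/mL) with the spin trap DEPMPO present. A hydroxyl-adduct reference spectrum comes from a Fenton reaction: FeSO4 (100 μM), diethylenetriaminepentaacetic acid (100 μM) and H2O2 (1 mM) with DEPMPO (100 mM). Superoxide- and hydroxyl-DEPMPO adducts are recorded by EPR at room temperature, 9.85 GHz.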

rats [3] = conditions: ref Swanson et al., 2005; cited from earlier work
neurons after axotomy = conditions: in vivo; ref Geiger et al., 2002; cited from earlier work
rats [4] = conditions: ref Hampton Research, 2016, cited from earlier work
RGC-5 cells = type: cell-based; conditions: one hour, DSSA alone 22.3 ± 0.2, mean ± SEM of 3 experiments
[5] = octanol/water, room temperature
rat [6] = conditions: rat optic nerve transection; ref Almasieh et al., 2011; cited from earlier work
[7] = over 72 hours, HPLC
[8] = Cell-free disulfide reduction of DTNB; type: biochemical; conditions: for reduction of disulfides in cell-free assays: non-deprotected (borane-complexed) forms
[9] = test system: RGCs and retinal endothelial cells; conditions: ref Schlieve et al., 2006; cited from earlier work
[10] = Superoxide scavenging, xanthine/xanthine oxidase with hydroethidine fluorescence; type: biochemical; conditions: 1, 10, 100 μM, compared to PEG-SOD control
[11] = Accelerated stability of solid compound by HPLC; type: physicochemical
rat [12] = conditions: rat experimental glaucoma; ref Almasieh et al., 2011; cited from earlier work

Compound	reducing activity by EPR spectroscopy [2]	effect on EPR spectra of superoxide adduct of DEPMPO [2]	neuroprotection in vivo (rat [6])	mean cell fluorescence intensity (DSSA-1) (RGC-5 cells; 10 μM)	reduction of disulfides in cell-free assays [8]	superoxide scavenging (2-hydroxyethidium fluorescence) [10]	peak area, % of control ([11]; 40°C, 37 days) [%]	peak area, % of control ([11]; 40°C, 125 days) [%]	peak area, % of control ([11]; 60°C, 37 days) [%]	peak area, % of control ([11]; 60°C, 125 days) [%]	neuroprotection in vivo (rat [12])	also measured
O[C@@H](CS)[C@@H](O)CS (racemic) [DTT, dithiothreitol]												in vitro survival of CNS neurons [1]: can increase in vitro survival
COC(=O)CCP(CCC(=O)OC)c1ccccc1 [P1, bis(3-propionic acid methyl ester) phenylphosphine]	strong reducing activity	did not diminish the spectra of superoxide										
O=C(O)CCP(CCC(=O)O)CCC(=O)O [TCEP, tris(2-carboxyethyl)phosphine]												neuronal death after optic nerve crush (rats [3]): prevents neuronal death; neuronal death after axotomy (neurons after axotomy): prevents neuronal death; LD50 (rats [4]; i.p injection): greater than 1024 mg/kg; LD50 (rats [4]; rats dosed orally): 3500 mg/kg; mean cell fluorescence intensity (DSSA-1) (RGC-5 cells; 1 mM): 25.6 ± 0.2
COC(=O)CCP(c1ccccc1)c1ccccc1 [P2, (3-propionic acid methyl ester)diphenylphosphine]	strong reducing activity	did not diminish the spectra of superoxide										
[BH3-][P+](CCC(=O)OC)(c1ccccc1)c1ccccc1 [PB2, (3-propionic acid methyl ester) diphenylphosphine-borane complex]			neuroprotective	36.6 ± 0.2	did not reduce disulfides	did not appreciably scavenge superoxide	100	86	100	14	neuroprotective	log Poct/wat [5]: 1.1; solubility in water [7]: 3.7 µM; reducing capability towards DTNB ([8]; borane removed with DABCO, pH 7, compared with DTT and TCEP): reduced disulfides more effectively than DTT or TCEP; no toxicity up to (concentration) [9]: 100 µM; calculated half-life ([11]; 20°C, extrapolation using the Arrhenius equation): 18 years
bis(3-propionic acid methyl ester) phenylphosphine-borane complex [PB1]			neuroprotective	26.7 ± 0.3	did not reduce disulfides	did not appreciably scavenge superoxide	80	58	72	12	neuroprotective	
